Measured values reported in article PMC8992012 (Bioorganic & medicinal chemistry, 2021).

These compounds were tested on NF-κB (assay: NF-κB activation using THP1-Blue NF-κB cells). Conditions: Homo sapiens, 20 h, read-out: NF-κB SEAP Compound alone % Activation.
Format: cell-based, human
Procedure, shortened: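 THP1-Blue NF-κB cells carry a stably integrated NF-κB-inducible SEAP. They were plated at 10^5 cells/well in RPMI with 10% FBS, penicillin, streptomycin and Normocin, then treated for 20 h with 5 μM test compound (0.5% DMSO final), alone or with LPS at 10 ng/mL. Supernatant SEAP was read colorimetrically at 630 nm. Signals were two-point normalized: baseline (vehicle or LPS) 100%, reference hit 200%.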
Work on `Cc1ccccc1-c1csc(NC(=O)c2ccc(S(=O)(=O)N3CCCCC3)cc2)n1` [Compound 12b, 4-(piperidin-1-ylsulfonyl)-N-(4-(o-tolyl)thiazol-2-yl)benzamide] yielded an activation at 5 µM of 100%.
`Cc1cccc(-c2csc(NC(=O)c3ccc(S(=O)(=O)N4CCCCC4)cc3)n2)c1` [Compound 12c, 4-(piperidin-1-ylsulfonyl)-N-(4-(m-tolyl)thiazol-2-yl)benzamide] showed an activation at 5 µM of 100%.

Same assay, conditions: compound alone, 5 μM, 20h
For `Cc1ccc(C)c(-c2nc(NC(=O)c3ccc(S(=O)(=O)N4CCCCC4)cc3)sc2N2CCCCC2)c1` [Compound 18h, N-(4-(2,5-dimethylphenyl)-5-(piperidin-1-yl)thiazol-2-yl)-4-(piperidin-1-ylsulfonyl)benzamide], the “NF-κB activity (in words, SAR text to Table 1)” value (“NF-κB activity” below) was “completely inactive”.
For `Cc1ccc(C)c(-c2csc(NS(=O)(=O)c3ccc(C(=O)N4CCCCC4)cc3)n2)c1` [Compound 51, N-(4-(2,5-dimethylphenyl)thiazol-2-yl)-4-(piperidine-1-carbonyl)benzenesulfonamide], the “NF-κB activity” value was “inactive”.
In the case of `Cc1ccccc1-c1csc(NC(=O)c2ccc(S(=O)(=O)N3CCCCC3)cc2)n1` [Compound 12b, 4-(piperidin-1-ylsulfonyl)-N-(4-(o-tolyl)thiazol-2-yl)benzamide], the “NF-κB activity” value is reported as “inactive”.
`CC(C)(C)c1csc(NC(=O)c2ccc(S(=O)(=O)N3CCCCC3)cc2)n1` [Compound 12k, N-(4-(tert-butyl)thiazol-2-yl)-4-(piperidin-1-ylsulfonyl)benzamide] was tested, and the “NF-κB activity” value was “None of these molecules had any NF-κB activity”.
With `CCN(c1ccccc1)S(=O)(=O)c1ccc(C(=O)Nc2nc(-c3cc(C)ccc3C)cs2)cc1` [Compound 54d, N-(4-(2,5-dimethylphenyl)thiazol-2-yl)-4-(N-ethyl-N-phenylsulfamoyl)benzamide] the “NF-κB activity” value was “inactive”.
For `CCOC1CCN(S(=O)(=O)c2ccc(C(=O)Nc3nc(-c4cc(C)ccc4C)cs3)cc2)CC1` [Compound 54g, N-(4-(2,5-dimethylphenyl)thiazol-2-yl)-4-((4-ethoxypiperidin-1-yl)sulfonyl)benzamide], the “NF-κB activity” value was “very potent”.
For `Cc1ccc(C)c(-c2csc(NC(=O)c3ccc(S(=O)(=O)N4CCCCC4)cc3Br)n2)c1` [Compound 42i, 2-bromo-N-(4-(2,5-dimethylphenyl)thiazol-2-yl)-4-(piperidin-1-ylsulfonyl)benzamide], the “NF-κB activity” value was “significantly dropped”.
In the case of `Cc1ccc(C)c(-c2csc(NC(=O)c3ccc(S(=O)(=O)N4CCCCC4)cc3Cl)n2)c1` [Compound 42h, 2-chloro-N-(4-(2,5-dimethylphenyl)thiazol-2-yl)-4-(piperidin-1-ylsulfonyl)benzamide], the “NF-κB activity” value is reported as “significantly dropped”.
With `CC(C)(C)Cc1csc(NC(=O)c2ccc(S(=O)(=O)N3CCCCC3)cc2)n1` [Compound 12j, N-(4-neopentylthiazol-2-yl)-4-(piperidin-1-ylsulfonyl)benzamide] the “NF-κB activity” value was “None of these molecules had any NF-κB activity”.
For `Cc1ccc(C)c(-c2csc(NC(=O)c3ccc(S(=O)(=O)N4CCCCC4)nc3)n2)c1` [Compound 42b, N-(4-(2,5-dimethylphenyl)thiazol-2-yl)-6-(piperidin-1-ylsulfonyl)nicotinamide], the “NF-κB activity” value was “loss of activity”.
`Cc1ccc(Br)cc1-c1csc(NC(=O)c2ccc(S(=O)(=O)N3CCCCC3)cc2)n1` [Compound 12e, N-(4-(5-bromo-2-methylphenyl)thiazol-2-yl)-4-(piperidin-1-ylsulfonyl)benzamide] was tested, and the “NF-κB activity” value was “active”.
With `CCSc1sc(NC(=O)c2ccc(S(=O)(=O)N3CCCCC3)cc2)nc1-c1cc(C)ccc1C` [Compound 18k, N-(4-(2,5-dimethylphenyl)-5-(ethylthio)thiazol-2-yl)-4-(piperidin-1-ylsulfonyl)benzamide] the “NF-κB activity” value was “completely inactive”.
With `Cc1cccc(-c2csc(NC(=O)c3ccc(S(=O)(=O)N4CCCCC4)cc3)n2)c1C` [Compound 12l, N-(4-(2,3-dimethylphenyl)thiazol-2-yl)-4-(piperidin-1-ylsulfonyl)benzamide] the “NF-κB activity” value was “retained activity”.
In the case of `CCCCN(CCCC)S(=O)(=O)c1ccc(C(=O)Nc2nc(-c3cc(C)ccc3C)cs2)cc1` [Compound 54c, 4-(N,N-dibutylsulfamoyl)-N-(4-(2,5-dimethylphenyl)thiazol-2-yl)benzamide], the “NF-κB activity” value is reported as “lost activity”.
With `Cc1ccc(C)c(-c2csc(NC(=O)c3ccc(S(=O)(=O)N4CCNCC4)cc3)n2)c1` [Compound 54i, N-(4-(2,5-dimethylphenyl)thiazol-2-yl)-4-(piperazin-1-ylsulfonyl)benzamide] the “NF-κB activity” value was “inactive”.
In the case of `Cc1ccc(C)c(-c2csc(NC(=O)c3ccc(S(=O)(=O)N4CCN(C(=O)OC(C)(C)C)CC4)cc3)n2)c1` [Compound 54f, tert-butyl 4-((4-((4-(2,5-dimethylphenyl)thiazol-2-yl)carbamoyl)phenyl)sulfonyl)piperazine-1-carboxylate], the “NF-κB activity” value is reported as “inactive”.
For `Cc1ccc(C)c(-c2csc(NC(=O)c3ccc(SC4CCCCC4)cc3)n2)c1` [Compound 45a, 4-(cyclohexylthio)-N-(4-(2,5-dimethylphenyl)thiazol-2-yl)benzamide], the “NF-κB activity” value was “none of these modifications at site E was tolerated”.
With `Cc1ccc(C)c(-c2csc(NC(=O)c3ccc(S(=O)(=O)C4CCCCC4)cc3)n2)c1` [Compound 45b, 4-(cyclohexylsulfonyl)-N-(4-(2,5-dimethylphenyl)thiazol-2-yl)benzamide] the “NF-κB activity” value was “none of these modifications at site E was tolerated”.
`O=C(Nc1nc(-c2cccc3ccccc23)cs1)c1ccc(S(=O)(=O)N2CCCCC2)cc1` [Compound 12q, N-(4-(naphthalen-1-yl)thiazol-2-yl)-4-(piperidin-1-ylsulfonyl)benzamide] was tested, and the “NF-κB activity” value was “equally potent”.
In the case of `CC(=O)N1CCN(S(=O)(=O)c2ccc(C(=O)Nc3nc(-c4cc(C)ccc4C)cs3)cc2)CC1` [Compound 54j, 4-((4-acetylpiperazin-1-yl)sulfonyl)-N-(4-(2,5-dimethylphenyl)thiazol-2-yl)benzamide], the “NF-κB activity” value is reported as “inactive”.
With `Cc1ccc(C)c(-c2nc(NC(=O)c3ccc(S(=O)(=O)N4CCCCC4)cc3)sc2-c2ccco2)c1` [Compound 18j, N-(4-(2,5-dimethylphenyl)-5-(furan-2-yl)thiazol-2-yl)-4-(piperidin-1-ylsulfonyl)benzamide] the “NF-κB activity” value was “completely inactive”.
In the case of `Cc1cccc(-c2csc(NC(=O)c3ccc(S(=O)(=O)N4CCCCC4)cc3)n2)c1` [Compound 12c, 4-(piperidin-1-ylsulfonyl)-N-(4-(m-tolyl)thiazol-2-yl)benzamide], the “NF-κB activity” value is reported as “inactive”.
With `CCCN(CCC)S(=O)(=O)c1ccc(C(=O)Nc2nc(-c3cc(C)ccc3C)cs2)cc1` [Compound 54b, N-(4-(2,5-dimethylphenyl)thiazol-2-yl)-4-(N,N-dipropylsulfamoyl)benzamide] the “NF-κB activity” value was “active”.
`Cc1ccc(C)c(-c2cnc(NC(=O)c3ccc(S(=O)(=O)N4CCCCC4)cc3)s2)c1` [Compound 18e, N-(5-(2,5-dimethylphenyl)thiazol-2-yl)-4-(piperidin-1-ylsulfonyl)benzamide] was tested, and the “NF-κB activity” value was “none of these molecules that replaced the thiazole functionality was active”.

Same assay, conditions: in presence of LPS, compared to compound 1
In the case of `C#CC1CCN(S(=O)(=O)c2ccc(C(=O)Nc3nc(-c4cc(C)ccc4C)cs3)cc2)CC1` [Compound 68d, N-(4-(2,5-dimethylphenyl)thiazol-2-yl)-4-((4-ethynylpiperidin-1-yl)sulfonyl)benzamide], the “NF-κB induction in the presence of LPS (in words, Fig. 6)” value is reported as “modestly active”.
